Key:
[1] = system: IMCD3 cells; assay: Real-time imaging of mNeonGreen-IFT88 movement; assay type: cell-based, murine; details: 15 μM
Outline: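 Live IMCD3 cells expressing mNeonGreen-IFT88 were given 15 μM test compound or DMSO for 3 min and imaged in real time. Foci were tracked and classed as anterograde, retrograde or immobile, and their mean velocity and frequency were quantified from at least seven cilia across three independent experiments (± s.e.m.; P < 0.05 or 0.01).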

[2] = target: DYNC1H1 (Homo sapiens, UniProt Q14204); assay: DYNC1H1 ATPase assay; assay type: biochemical
DYNC1H1, sequence (Q14204 whole entry): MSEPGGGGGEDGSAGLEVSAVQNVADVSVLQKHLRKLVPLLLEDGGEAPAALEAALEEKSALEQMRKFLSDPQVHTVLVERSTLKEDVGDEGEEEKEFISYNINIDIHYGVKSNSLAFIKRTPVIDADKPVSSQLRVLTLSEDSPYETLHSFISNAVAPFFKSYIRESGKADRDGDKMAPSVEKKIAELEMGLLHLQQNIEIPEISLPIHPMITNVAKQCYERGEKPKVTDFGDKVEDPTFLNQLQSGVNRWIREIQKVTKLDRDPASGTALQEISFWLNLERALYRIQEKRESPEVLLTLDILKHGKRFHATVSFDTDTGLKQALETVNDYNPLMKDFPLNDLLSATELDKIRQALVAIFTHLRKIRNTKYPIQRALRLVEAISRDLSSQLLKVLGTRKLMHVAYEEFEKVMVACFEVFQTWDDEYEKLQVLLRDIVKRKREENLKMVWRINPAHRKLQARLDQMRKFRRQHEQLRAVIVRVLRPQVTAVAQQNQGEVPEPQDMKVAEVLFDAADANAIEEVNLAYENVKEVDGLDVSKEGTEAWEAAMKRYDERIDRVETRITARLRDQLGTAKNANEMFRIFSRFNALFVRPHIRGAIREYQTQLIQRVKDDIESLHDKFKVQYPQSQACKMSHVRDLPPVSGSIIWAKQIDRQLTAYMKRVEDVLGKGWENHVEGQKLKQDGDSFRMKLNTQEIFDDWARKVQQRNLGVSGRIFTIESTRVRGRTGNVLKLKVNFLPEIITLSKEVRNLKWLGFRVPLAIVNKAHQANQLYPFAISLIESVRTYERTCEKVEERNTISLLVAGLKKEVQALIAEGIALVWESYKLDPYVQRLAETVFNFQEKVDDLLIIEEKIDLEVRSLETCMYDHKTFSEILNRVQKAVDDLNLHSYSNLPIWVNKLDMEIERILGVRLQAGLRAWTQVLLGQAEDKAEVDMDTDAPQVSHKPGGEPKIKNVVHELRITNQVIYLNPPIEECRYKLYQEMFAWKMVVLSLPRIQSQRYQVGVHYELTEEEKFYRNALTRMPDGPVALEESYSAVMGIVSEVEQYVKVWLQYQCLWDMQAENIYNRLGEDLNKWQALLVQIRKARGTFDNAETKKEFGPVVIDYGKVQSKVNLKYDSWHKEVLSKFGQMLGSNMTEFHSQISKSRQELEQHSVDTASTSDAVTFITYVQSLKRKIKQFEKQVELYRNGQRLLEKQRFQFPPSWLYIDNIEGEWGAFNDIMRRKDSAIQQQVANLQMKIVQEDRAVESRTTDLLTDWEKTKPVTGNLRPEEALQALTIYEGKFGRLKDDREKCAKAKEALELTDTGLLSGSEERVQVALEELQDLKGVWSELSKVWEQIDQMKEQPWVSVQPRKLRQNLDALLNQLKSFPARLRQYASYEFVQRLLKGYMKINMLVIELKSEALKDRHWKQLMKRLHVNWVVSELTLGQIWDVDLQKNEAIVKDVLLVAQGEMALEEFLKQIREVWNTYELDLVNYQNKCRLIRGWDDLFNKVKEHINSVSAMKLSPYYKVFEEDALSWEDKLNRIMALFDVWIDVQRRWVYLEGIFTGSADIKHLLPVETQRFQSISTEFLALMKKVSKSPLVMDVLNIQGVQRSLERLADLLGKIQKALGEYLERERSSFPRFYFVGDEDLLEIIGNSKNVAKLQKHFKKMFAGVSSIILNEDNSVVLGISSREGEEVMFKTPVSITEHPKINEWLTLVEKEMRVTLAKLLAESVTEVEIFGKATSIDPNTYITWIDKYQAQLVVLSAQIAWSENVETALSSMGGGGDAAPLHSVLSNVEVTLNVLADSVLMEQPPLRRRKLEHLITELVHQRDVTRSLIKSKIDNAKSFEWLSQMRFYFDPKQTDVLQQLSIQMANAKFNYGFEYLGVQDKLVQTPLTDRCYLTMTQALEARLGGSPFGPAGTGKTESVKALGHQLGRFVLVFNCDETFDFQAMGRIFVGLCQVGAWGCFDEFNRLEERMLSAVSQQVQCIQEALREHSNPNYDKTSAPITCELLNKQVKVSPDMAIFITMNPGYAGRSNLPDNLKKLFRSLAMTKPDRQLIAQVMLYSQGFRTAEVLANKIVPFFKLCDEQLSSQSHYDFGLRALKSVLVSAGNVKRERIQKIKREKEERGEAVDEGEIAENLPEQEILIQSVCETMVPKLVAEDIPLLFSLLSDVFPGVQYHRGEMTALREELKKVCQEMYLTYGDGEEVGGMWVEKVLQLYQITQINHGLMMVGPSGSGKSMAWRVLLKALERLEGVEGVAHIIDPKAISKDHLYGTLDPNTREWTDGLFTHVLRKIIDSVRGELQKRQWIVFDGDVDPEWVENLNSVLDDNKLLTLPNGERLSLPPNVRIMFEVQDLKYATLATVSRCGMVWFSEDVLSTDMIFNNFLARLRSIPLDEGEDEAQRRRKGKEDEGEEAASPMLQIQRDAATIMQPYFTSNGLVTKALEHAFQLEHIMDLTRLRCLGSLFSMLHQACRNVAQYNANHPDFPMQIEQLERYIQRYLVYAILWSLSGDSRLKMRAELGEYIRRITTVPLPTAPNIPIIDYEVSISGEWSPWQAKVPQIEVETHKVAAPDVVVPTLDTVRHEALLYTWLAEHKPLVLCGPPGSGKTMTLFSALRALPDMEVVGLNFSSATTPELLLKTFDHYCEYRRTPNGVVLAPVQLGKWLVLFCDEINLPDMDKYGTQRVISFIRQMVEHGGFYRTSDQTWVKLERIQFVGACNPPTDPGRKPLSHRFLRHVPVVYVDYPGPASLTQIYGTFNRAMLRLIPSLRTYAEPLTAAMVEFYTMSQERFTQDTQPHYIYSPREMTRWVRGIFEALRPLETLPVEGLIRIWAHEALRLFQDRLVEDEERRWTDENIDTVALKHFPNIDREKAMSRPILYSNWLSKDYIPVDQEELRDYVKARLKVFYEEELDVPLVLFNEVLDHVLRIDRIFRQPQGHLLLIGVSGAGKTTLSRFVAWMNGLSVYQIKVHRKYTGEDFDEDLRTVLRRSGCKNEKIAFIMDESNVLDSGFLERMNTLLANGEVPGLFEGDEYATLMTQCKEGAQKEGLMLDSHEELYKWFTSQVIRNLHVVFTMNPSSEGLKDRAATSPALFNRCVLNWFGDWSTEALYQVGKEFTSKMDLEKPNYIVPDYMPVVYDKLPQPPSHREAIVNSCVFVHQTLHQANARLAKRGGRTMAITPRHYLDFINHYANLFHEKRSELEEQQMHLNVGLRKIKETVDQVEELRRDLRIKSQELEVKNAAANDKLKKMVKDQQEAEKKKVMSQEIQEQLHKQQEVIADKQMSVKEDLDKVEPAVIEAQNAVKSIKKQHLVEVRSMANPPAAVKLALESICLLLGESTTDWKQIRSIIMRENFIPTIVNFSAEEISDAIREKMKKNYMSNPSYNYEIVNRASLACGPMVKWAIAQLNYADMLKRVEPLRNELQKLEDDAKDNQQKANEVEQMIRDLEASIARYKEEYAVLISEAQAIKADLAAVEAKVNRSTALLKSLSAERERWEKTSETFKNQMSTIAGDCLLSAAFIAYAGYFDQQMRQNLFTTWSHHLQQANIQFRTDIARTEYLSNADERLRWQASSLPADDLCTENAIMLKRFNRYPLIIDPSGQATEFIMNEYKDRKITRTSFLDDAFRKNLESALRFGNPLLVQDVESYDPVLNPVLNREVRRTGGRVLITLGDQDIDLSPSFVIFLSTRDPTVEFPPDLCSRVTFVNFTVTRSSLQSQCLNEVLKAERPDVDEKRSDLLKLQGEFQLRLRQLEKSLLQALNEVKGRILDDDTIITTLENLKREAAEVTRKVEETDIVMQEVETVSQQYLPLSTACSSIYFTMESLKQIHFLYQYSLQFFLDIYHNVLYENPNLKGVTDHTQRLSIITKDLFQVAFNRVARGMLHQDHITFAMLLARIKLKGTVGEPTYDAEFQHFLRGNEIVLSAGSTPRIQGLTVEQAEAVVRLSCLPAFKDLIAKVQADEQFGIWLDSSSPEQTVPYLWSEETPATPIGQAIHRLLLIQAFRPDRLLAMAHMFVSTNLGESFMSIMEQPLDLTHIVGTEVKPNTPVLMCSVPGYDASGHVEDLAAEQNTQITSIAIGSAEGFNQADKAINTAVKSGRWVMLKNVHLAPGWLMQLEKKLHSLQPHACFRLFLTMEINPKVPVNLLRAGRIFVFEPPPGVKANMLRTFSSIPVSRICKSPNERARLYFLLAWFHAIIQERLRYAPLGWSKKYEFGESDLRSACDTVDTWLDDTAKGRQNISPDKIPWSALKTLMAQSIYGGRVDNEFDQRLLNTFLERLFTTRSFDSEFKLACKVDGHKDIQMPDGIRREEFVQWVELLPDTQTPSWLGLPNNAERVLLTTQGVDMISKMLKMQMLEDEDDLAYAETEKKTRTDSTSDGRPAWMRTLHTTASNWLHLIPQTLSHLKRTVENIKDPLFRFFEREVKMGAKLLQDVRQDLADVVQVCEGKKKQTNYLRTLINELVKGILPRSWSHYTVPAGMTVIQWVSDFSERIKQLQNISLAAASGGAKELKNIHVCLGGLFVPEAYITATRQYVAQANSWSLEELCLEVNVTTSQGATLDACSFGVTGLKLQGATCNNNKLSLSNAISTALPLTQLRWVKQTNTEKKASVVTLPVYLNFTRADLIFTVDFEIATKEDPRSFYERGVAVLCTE
Outline: (§1)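 Purified N-terminally SBP- and SNAP-tagged full-length human heavy chains; hydrolysis of γ-32P ATP measured at 37 °C under conditions kept linear from enzyme reaction curves. Single-dose screens used 50 μM in both assays (about 25 nM γ-32P ATP, duplicates), or 50 μM for DYNC1H1 and 15 μM for DYNC2H1 (two experiments). IC50 calculated from dose-response curves run in triplicate.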

[3] = system: Hh signaling; assay: Hh signaling assay; assay type: cell-based, murine; details: ShhN-conditioned medium and compound for 30 h
[4] = target: DYNC2H1 (Homo sapiens, UniProt Q8NCM8); assay: DYNC2H1 ATPase assay; assay type: biochemical
Outline: as §1

[5] = system: NIH-3T3 cell-derived line; assay: Ciliogenesis assay; assay type: cell-based, murine; details: 30 μM; 24 h
Outline: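 NIH-3T3-derived cells were exposed to the test compound at 30 μM for 24 h, then fixed and immunostained for ARL13B. Primary cilium length was taken as the mean number of ARL13B-positive pixels per cell over at least 6 fields of view, about 800 cells per condition, reported ± s.e.m.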

Row | Compound | time to disruption of ciliary transport [1] | IC50 [2] | inhibition of Hh signaling [3] | IC50 [4] | inhibition of ciliogenesis / primary cilium length [5]
1 | Cc1ccc(COc2ccc3c(c2)NC(=C(C#N)C(=O)c2ccc(Cl)cc2Cl)NC3=O)cc1 [analog 37] | ≤ 3 min | – | – | – | –
2 | CC(C)Oc1ccc2c(c1)NC(=C(C#N)C(=O)c1ccc(Cl)cc1Cl)NC2=O [analog 18] | – | 130 µM | Dose-dependent inhibition of Hh signaling | 21 µM | Inhibition of ciliogenesis

Source: publication PMC4715766 (ACS Chemical Biology, 2015)
